# Results from ChEMBL document CHEMBL1136105, “1,7- and 2,7-naphthyridine derivatives as potent and highly specific PDE5 inhibitors” (Bioorg Med Chem Lett, 2003).
# Assays:
# Phosphodiesterase 4 = Phosphodiesterase 4 (Homo sapiens, UniProt P27815+Q08499+Q07343+Q08493); test: Inhibitory activity against phosphodiesterase 4 (PDE4) isolated from canine lung; format: protein assay, Canis lupus familiaris; settings: target entry is the homologue from another species
# Method in brief: (§1)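 Enzyme IC50 taken from a logarithmic concentration–inhibition curve of at least four points; each value is the mean of at least two duplicate experiments.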
# Phosphodiesterase 6 = test: Inhibitory activity against Phosphodiesterase 6 isolated from bovine retina; format: protein assay
# [1] = target: T1, cGMP-dependent 3',5'-cyclic phosphodiesterase (Bos taurus, UniProt P14099); test: Inhibitory activity against phosphodiesterase-2 (PDE2) isolated from bovine adrenal gland; format: tissue-based; method in brief: as §1
# T1 sequence (P14099 whole entry): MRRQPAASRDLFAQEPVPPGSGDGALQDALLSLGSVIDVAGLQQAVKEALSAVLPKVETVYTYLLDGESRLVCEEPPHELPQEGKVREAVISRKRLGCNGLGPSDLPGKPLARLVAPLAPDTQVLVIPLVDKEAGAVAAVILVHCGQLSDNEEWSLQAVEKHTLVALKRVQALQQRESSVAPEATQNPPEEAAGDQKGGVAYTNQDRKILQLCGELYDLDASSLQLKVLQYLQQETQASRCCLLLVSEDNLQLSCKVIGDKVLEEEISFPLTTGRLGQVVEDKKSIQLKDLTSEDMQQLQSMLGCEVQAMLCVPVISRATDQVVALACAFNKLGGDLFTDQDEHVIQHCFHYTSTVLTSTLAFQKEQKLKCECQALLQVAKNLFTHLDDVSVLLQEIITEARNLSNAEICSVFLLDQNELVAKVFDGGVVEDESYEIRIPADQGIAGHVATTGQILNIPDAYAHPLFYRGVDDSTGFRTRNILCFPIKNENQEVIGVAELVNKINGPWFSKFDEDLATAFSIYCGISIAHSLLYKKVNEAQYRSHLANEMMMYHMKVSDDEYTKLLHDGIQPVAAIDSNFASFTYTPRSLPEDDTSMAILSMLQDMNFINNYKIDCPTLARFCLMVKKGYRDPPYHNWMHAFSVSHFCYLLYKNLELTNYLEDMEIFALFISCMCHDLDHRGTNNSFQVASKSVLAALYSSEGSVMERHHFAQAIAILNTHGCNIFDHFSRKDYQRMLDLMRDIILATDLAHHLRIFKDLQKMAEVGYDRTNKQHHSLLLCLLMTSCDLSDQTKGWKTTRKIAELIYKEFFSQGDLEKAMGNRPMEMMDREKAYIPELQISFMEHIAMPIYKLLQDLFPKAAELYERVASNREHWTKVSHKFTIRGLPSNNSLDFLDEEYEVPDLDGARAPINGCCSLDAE
# [2] = target: cGMP-specific 3',5'-cyclic phosphodiesterase (Canis lupus familiaris, UniProt O77746); test: Inhibitory activity against phosphodiesterase 5 (PDE5) isolated from canine lung; method in brief: as §1
# Phosphodiesterase 1 = Phosphodiesterase 1 (Homo sapiens, UniProt P54750+Q01064+Q14123); test: Inhibitory activity against phosphodiesterase-1 (PDE1) isolated from canine lung; format: protein assay, Canis lupus familiaris; settings: target entry is the homologue from another species; method in brief: as §1
# Phosphodiesterase 3 = Phosphodiesterase 3 (Homo sapiens, UniProt Q14432+Q13370); test: Inhibitory activity against phosphodiesterase-3 (PDE3) isolated from canine heart; format: protein assay, Canis lupus familiaris; settings: target entry is the homologue from another species; method in brief: as §1
# Oryctolagus cuniculus = species on record: Oryctolagus cuniculus; test: Relaxant effect on rabbit corpus cavernosum; format: functional
IC50 (Phosphodiesterase 4),IC50 (Phosphodiesterase 6),IC50 [1],IC50 [2],IC50 (Phosphodiesterase 1),IC50 (Phosphodiesterase 3),SMILES,EC30 (Oryctolagus cuniculus)
19000 nM,42 nM,25000 nM,1.9 nM,> 100000 nM,> 100000 nM,COC(=O)c1c(-c2cc(OC)c(OC)c(OC)c2)c2ccc(OCc3ncccn3)nc2c(=O)n1Cc1ccnc(C)c1.Cl,37 nM
30000 nM,8.6 nM,40000 nM,0.22 nM,33000 nM,> 100000 nM,COC(=O)c1c(-c2cc(OC)c(OC)c(OC)c2)c2ccc(OCc3ccccn3)nc2c(=O)n1Cc1ccnc(C)c1.Cl,53 nM
,38 nM,,2.3 nM,12000 nM,,COC(=O)c1c(-c2cc(OC)c(OC)c(OC)c2)c2ccc(OCc3ccccn3)nc2c(=O)n1Cc1cccnc1.Cl,
,11 nM,,0.38 nM,45000 nM,,COC(=O)c1c(-c2cc(OC)c(OC)c(OC)c2)c2ccc(OCc3ccccn3)nc2c(=O)n1Cc1ccncc1.Cl,
,1400 nM,,94 nM,> 100000 nM,,COC(=O)c1c(-c2cc(OC)c(OC)c(OC)c2)c2ccnc(N3CCN(C)CC3)c2c(=O)n1Cc1ccnc(C)c1,
,230 nM,,11 nM,20000 nM,,COC(=O)c1c(-c2cc(OC)c(OC)c(OC)c2)c2ccc(OCc3ccccn3)nc2c(=O)n1Cc1ccccn1.Cl,
,,43000 nM,,,,CCCc1nn(C)c2c(=O)[nH]c(-c3cc(S(=O)(=O)N4CCN(C)CC4)ccc3OCC)nc12,
450 nM,280 nM,78000 nM,2.6 nM,19000 nM,5300 nM,COC(=O)c1c(-c2cc(OC)c(OC)c(OC)c2)c2ccnc(NCCO)c2c(=O)n1Cc1ccnc(C)c1.Cl,14 nM
67000 nM,56 nM,> 100000 nM,0.23 nM,> 100000 nM,> 100000 nM,COC(=O)c1c(-c2cc(OC)c(OC)c(OC)c2)c2ccnc(OCc3ncccn3)c2c(=O)n1Cc1ccnc(C)c1.Cl,5 nM
,28 nM,9700 nM,,3000 nM,,COC(=O)c1c(-c2cc(OC)c(OC)c(OC)c2)c2ccc(OCc3ccccn3)cc2c(=O)n1-c1ccc(N)cc1.O=S(=O)(O)O,7.9 nM
,4.4 nM,,0.31 nM,25000 nM,,COC(=O)c1c(-c2cc(OC)c(OC)c(OC)c2)c2ccnc(OCc3ccccn3)c2c(=O)n1Cc1ccnc(C)c1,
,,,1.2 nM,,,COC(=O)c1c(-c2cc(OC)c(OC)c(OC)c2)c2ccc(OCCc3ccccn3)nc2c(=O)n1Cc1ccnc(C)c1,
50000 nM,72 nM,> 100000 nM,0.52 nM,20000 nM,> 100000 nM,COC(=O)c1c(-c2cc(OC)c(OC)c(OC)c2)c2ccnc(OCCc3ccccn3)c2c(=O)n1Cc1ccnc(C)c1.Cl,22 nM
,22 nM,,0.51 nM,40000 nM,,COC(=O)c1c(-c2cc(OC)c(OC)c(OC)c2)c2ccc(OCc3ccccn3)nc2c(=O)n1-c1ccc(N)cc1.Cl,
,22 nM,,1.8 nM,41000 nM,,COC(=O)c1c(-c2cc(OC)c(OC)c(OC)c2)c2ccc(NCc3ccccn3)nc2c(=O)n1Cc1ccnc(C)c1.Cl,
,7.7 nM,,0.29 nM,22000 nM,,COC(=O)c1c(-c2cc(OC)c(OC)c(OC)c2)c2ccc(OCc3cnccn3)nc2c(=O)n1Cc1ccnc(C)c1.Cl,
